Calls of active or inactive are those of the source. The rule behind the calls is not given here.

These results are taken from ChEMBL document CHEMBL1828576, “Synthesis of new six- and seven-membered 1-N-iminosugars as promising glycosidase inhibitors” (Bioorg Med Chem, 2011).

Experiment [1] relates to Prunus dulcis. As to the kind of experiment: Inhibition of almond seed beta-galactosidase assessed as residual hydrolysis of p-nitrophenyl-beta-D-galactopyranoside at 1 mM pre-incubated for 1 hr by Lineweaver-Burk plot analysis. The method, boiled down: (§1)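 Each enzyme was pre-incubated with inhibitor (10 µM to 1000 µM) at its optimal pH for 1 h at 37 °C. Hydrolysis was initiated with 2 mM p-nitrophenyl glycopyranoside substrate prepared in 0.025 M citrate, pH 4.0, and quenched with 0.05 M borate, pH 9.8. p-Nitrophenol was read at 405 nm, with controls lacking inhibitor run in parallel. Ki and mode of inhibition were derived from Lineweaver–Burk plots.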

The test system of experiment [2] is Geobacillus toebii. As to the kind of experiment: Competitive inhibition of Geobacillus toebii BK1 alpha-galactosidase assessed as residual hydrolysis of p-nitrophenyl-alpha-D-galactopyranoside pre-incubated for 1 hr by Lineweaver-Burk plot analysis. In a few lines:
(§2)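 The enzyme was pre-incubated with inhibitor (10 µM to 1000 µM) for 1 h at 60 °C at the enzyme's optimal pH. The reaction was started with 2 mM p-nitrophenyl glycopyranoside made up in 0.025 M citrate buffer, pH 4.0. It was stopped with 0.05 M borate buffer, pH 9.8, and released p-nitrophenol was read at 405 nm against inhibitor-free controls. Ki and inhibition type came from Lineweaver–Burk plots.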

For experiment [3], the system named is Prunus dulcis. Nature of the experiment: Inhibition of almond seed beta-glucosidase assessed as residual hydrolysis of p-nitrophenyl-beta-D-glucopyranoside at 1 mM pre-incubated for 1 hr by Lineweaver-Burk plot analysis. In a few lines:
as §1

The nature of experiment [4]: Inhibition of Geobacillus toebii BK1 alpha-galactosidase assessed as residual hydrolysis of p-nitrophenyl-alpha-D-galactopyranoside pre-incubated for 1 hr by Lineweaver-Burk plot analysis. In a few lines: as §2
Experiment [5] deals with Saccharomyces cerevisiae. As to the kind of experiment: Inhibition of baker's yeast alpha-glucosidase assessed as residual hydrolysis of p-nitrophenyl-alpha-D-glucopyranoside at 1 mM pre-incubated for 1 hr by Lineweaver-Burk plot analysis. In a few lines: as §1
Experiment [6] relates to Canavalia ensiformis. Nature of the experiment: Inhibition of jack bean N-acetyl-beta-D-glucosaminidase assessed as p-nitrophenol release at 1 mM pre-incubated for 1 hr by Lineweaver-Burk plot analysis. In a few lines:
as §1

Experiment [7] in a line: Inhibition of Geobacillus toebii BK1 alpha-galactosidase assessed as residual hydrolysis of p-nitrophenyl-alpha-D-galactopyranoside pre-incubated for 1 hr by spectrometric analysis. The method, boiled down: as §2
In experiment [8] the test system is Canavalia ensiformis. Nature of the experiment: Inhibition of jack bean alpha-mannosidase assessed as residual hydrolysis of p-nitrophenyl-alpha-D-mannopyranoside at 1 mM pre-incubated for 1 hr by Lineweaver-Burk plot analysis. The method, boiled down:
as §1

Experiment [9] relates to Canavalia ensiformis. As to the kind of experiment: Inhibition of jack bean N-acetyl-beta-D-glucosaminidase assessed as p-nitrophenol release at 1 mM pre-incubated for 1 hr by spectrometric analysis. The method, boiled down:
as §1

A short description of experiment [10]: Inhibition of sweet almond beta-glucosidase. Set-up: species or system Prunus dulcis. The method, boiled down:
as §1

The test system of experiment [11] is Geobacillus toebii. Nature of the experiment: Inhibition of Geobacillus toebii BK1 alpha-galactosidase assessed as residual hydrolysis of p-nitrophenyl-alpha-D-galactopyranoside at 1 mM pre-incubated for 1 hr by Lineweaver-Burk plot analysis. The method, boiled down:
as §2

Experiment [12] is described as follows: Inhibition of baker's yeast alpha-glucosidase assessed as residual hydrolysis of p-nitrophenyl-alpha-D-glucopyranoside pre-incubated for 1 hr by Lineweaver-Burk plot analysis. Set-up: species or system Saccharomyces cerevisiae. The method, boiled down:
as §1

Experiment [13] is described as follows: Inhibition of baker's yeast alpha-glucosidase assessed as residual hydrolysis of p-nitrophenyl-alpha-D-glucopyranoside pre-incubated for 1 hr by spectrometric analysis. Set-up: species or system Saccharomyces cerevisiae. In a few lines:
as §1

For `CN1C[C@@H](CCO)[C@@H](O)[C@H](O)C1`, the inhibition entry in experiment [1], in experiment [3], in experiment [5], in [6] and in experiment [8] was “inactive” each time. The inhibition result in experiment [2] is “Active”. For the same molecule, the Ki in experiment [4] worked out at 54 µM. Further, in experiment [7], the IC50 was determined as 50 µM. For the same molecule, the inhibition in experiment [9] is less than 50%.
With `OCC[C@@H]1CNC[C@@H](O)[C@@H]1O`, the inhibition result in experiment [1], in [3], in experiment [5], in [6] and in experiment [8] was “inactive” each time. For the same molecule, in experiment [2], the inhibition result was “Active”. Also, the Ki in experiment [4] was 66 µM. Also, the IC50 in experiment [7] came out at 65 µM. Also, the inhibition in [9] was less than 50%.
In [10], `OC[C@H]1CNC[C@@H](O)[C@@H]1O` [AFEGOSTAT] yielded a Ki of 0.11 µM.
On to `OCC[C@@H]1CNC[C@H](O)[C@@H](O)[C@@H]1O`, for which the inhibition result in [11], in experiment [1], in [3], in [6] and in experiment [8] was “inactive” in each case. The Ki in experiment [12] turned out to be 131 µM. In experiment [13], the IC50 worked out at 675 µM. Moreover, in experiment [9], the inhibition was less than 50%.

As usually defined, the inhibition is the drop in the measured response relative to a control, in per cent. The Ki is a measure of affinity in units of concentration, obtained from inhibition or displacement. For orientation: IC50 means the concentration needed to halve the response being measured.
